# Screens deposited in PubChem BioAssay by several laboratories.
# Dynein cargo inh = blocks dynein driven cargo transport along microtubules; 3617.4 mouse cells, GR-EGFP nuclear translocation imaging; test concentration mostly 20 µM; stimulated with dexamethasone, 1 µM; stronger effect = lower value; z-score, hits read low; actives 0.47% (n = 220,000); AID 1381;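 active = plate z-score of nuclear minus cytoplasmic receptor signal below a set negative limit, without overly bright fluorescence or cell loss, cut at about -3.5 in these data, passing the limit was not always enough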;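 note: z-score of nuclear minus cytoplasmic ring GR-EGFP intensity difference per well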
#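 Buffer or medium: tet-free, stripped-serum medium; Also added: dexamethasone, 1.0 µM final; Technique: high-content fluorescence imaging after fixation; Times: 48 h induction, 1 h compound, 30 min dex at 37 °C; Read-out: per-cell GR-EGFP intensity, nucleus versus surrounding cytoplasmic ring, well-averaged.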
# TNF death inh = blocks TNF-alpha induced death of Jurkat FADD-/- cells; Jurkat FADD-/- TNF necroptosis rescue, ATP luminescence, 24 h; 0 = TNF only, 100 = no-TNF cells; activation (protection from cell death), % at 10 µM; actives 0.068% (n = 220,000); AID 463075;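 active = activation, meaning protection from cell death, of at least 50% relative to plate controls; inactive = activation below 50%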;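 note: necroptosis triggered by 40 ng/mL TNF-alpha added together with compound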
# Beta2AR agonist = human beta-2 adrenergic receptor agonism by FAP; P07550; Am2.2-beta2AR cells, FAP receptor internalization, flow cytometry; response, % (test concentration not listed); actives 0.43% (n = 340,000);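 active = response above a set limit, near 3 SD of response in nonfluorescent compounds, cut at about 42% in these data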
# Mdm2 ligase inh = Mdm2 E3 ligase (human) inhibition; AID 1230; cell-based MDM2 ubiquitination luciferase reporter, 2 h; 0 = plate control, 100 = twice control, blank-subtracted; actives 0.11% (n = 210,000); signal enhancement, % at 5 µM; Q00987;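 active = signal enhancement of 30% or more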;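 note: luminescence tracks abundance of the self-degrading MDM2-luciferase fusion protein; higher signal means inhibition of MDM2 E3 ligase activity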
# Target sequence (Q00987 whole entry, looked up, the tested form may be a part): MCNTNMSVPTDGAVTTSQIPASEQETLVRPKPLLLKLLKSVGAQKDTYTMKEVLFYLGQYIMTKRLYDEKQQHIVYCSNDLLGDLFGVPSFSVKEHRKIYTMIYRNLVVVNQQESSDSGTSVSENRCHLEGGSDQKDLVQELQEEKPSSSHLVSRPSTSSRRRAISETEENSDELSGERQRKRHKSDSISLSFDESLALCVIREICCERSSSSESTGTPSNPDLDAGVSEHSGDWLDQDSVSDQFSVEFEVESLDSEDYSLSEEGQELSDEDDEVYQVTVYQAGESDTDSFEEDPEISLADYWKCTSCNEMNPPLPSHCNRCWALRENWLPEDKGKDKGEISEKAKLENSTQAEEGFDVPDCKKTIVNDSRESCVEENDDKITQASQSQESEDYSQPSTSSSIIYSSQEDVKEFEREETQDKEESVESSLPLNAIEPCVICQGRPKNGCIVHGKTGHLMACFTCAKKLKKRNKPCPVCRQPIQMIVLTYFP
#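 Test system: mammalian cells stably expressing self-ubiquitinating, self-degrading MDM2 E3–luciferase fusion; Amount: 2000 cells in each well; Medium: DMEM; Schedule: 4 h settle plus 2 h compound, 37 °C; Technique: SteadyLite luciferase luminescence after 15 min room-temperature reagent incubation; Benchmarks: plate control and blank wells.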
# L929 necroptosis = L929 zVAD cell death inhibition | L929 zVAD necroptosis rescue, ATP luminescence, 24 h; with zVAD 60 µM | viability rescue, % at 10 µM | actives 0.38% (n = 220,000);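 active = activation, scaled between plate controls, above about 75%, limit read from the data; inactive = activation under that limit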;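 note: 0% = zVAD with DMSO and 100% = DMSO alone without zVAD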
# B2AR ag CP1 = agonists of human beta-2 adrenergic receptor. percent response (surface receptor), % at 10 µM. Am2.2-beta2AR cells, FAP surface receptor, flow cytometry; stronger effect = lower value. actives 25% (n = 1,100). shares compounds with Beta2AR agonist;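 active = surface receptor percent response at or below 58%, roughly 3 SD from nonfluorescent compounds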
# B2AR FAP counter = counter-screen for beta-2AR agonists: fluorescence in Am2.2 cells; shares compounds with Beta2AR agonist; FAP fluorogen flow cytometry, fluorescence counterscreen; stronger effect = lower value; calls only at 10 µM; 1,100 tested, under 10 active; AID 588765;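 active = percent response below a set limit in fluorescence channel 1 and below 50% in channel 8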
# Numbers without * were called inactive; i = inactive; nt = no result given. Shown are actives, neighbours in structure and some others; about 0.97% of the full set was active somewhere.
SMILES,Dynein cargo inh,TNF death inh,Beta2AR agonist,Mdm2 ligase inh,L929 necroptosis,B2AR ag CP1,B2AR FAP counter
CC1(C)CC(=O)C(C(C#Cc2ccccc2)C2=C(O)CC(C)(C)CC2=O)=C(O)C1,-2,0,0,-7,0,nt,nt
NS(=O)(=O)c1cccc(NC(=O)c2cccc(Oc3ccccc3)c2)c1,nt,nt,-7,nt,nt,nt,nt
O=C(c1cc(COc2ccc(F)cc2Cl)on1)N1CC2C[C@@H]3CC1C[C@H](C2)C3,nt,nt,87*,nt,nt,23*,i
O=C(COc1ccc(Cl)cc1)N(Cc1ccccc1)c1ccccn1,-0.27,-2,0,2,0,nt,nt
O=c1cc(-c2ccccc2Cl)oc2c(Br)ccc(O)c12,0.27,0,-3,nt,2,nt,nt
CC(=O)OCn1ncc(N2CCOCC2)c(Br)c1=O,nt,nt,-5,nt,nt,nt,nt
CN1CCc2c(sc3nc(SCC(=O)N4CCCCC4)n(-c4ccccc4)c(=O)c23)C1,nt,nt,61*,nt,nt,nt,i
O=S(=O)(Nc1cccc(-c2cn3cccnc3n2)c1)c1ccc(-c2ccccc2)cc1,-0.42,-2,110*,1,0,12*,i
CC(C)NC(=O)CSc1nnc(-c2ccc(F)cc2)c2ccccc12,0.0038,-2,-9,-10,0,nt,nt
CCOC(=O)CSc1ccc(-c2nc3ccccc3[nH]2)cn1,-0.21,0,46*,-26,0,107,i
O=C(N/N=C/c1ccco1)c1ccc(Br)o1,0.36,-3,-3,-10,0,nt,nt
CCOC(=O)C1CCN(C(=O)COC(=O)c2ccccc2C(=O)c2ccc(Cl)cc2)CC1,nt,nt,5,nt,nt,95,i
CC(Oc1ccc(Cl)cc1Cl)c1nc(-c2ccc(NC(=O)c3ccco3)cc2)no1 (stereo unspecified),0.7,0,66*,1,0,59,i
CN(c1cccc2cccnc12)S(=O)(=O)c1ccccc1,nt,nt,-2,nt,nt,102,i
O=C(NC(=S)NCc1nc2ccccc2[nH]1)c1ccccc1F,-0.021,3,-5,-6,12,nt,nt
Cc1nc2cc(N3CCOCC3)c(NC(=O)C3CC3)cc2c(=O)n1Cc1ccccc1,-0.2,-4,49*,nt,0,65,i
CCN1CCN(C(c2cccs2)C(C)NC(=O)c2ccccc2F)CC1 (stereo unspecified),-0.21,0,2,-7,-1,nt,nt
C[C@H](NC(=O)c1ccccc1Cl)C(=O)Nc1ccccc1F,nt,nt,-1,nt,nt,nt,nt
COCCCNc1oc(-c2ccccc2Cl)nc1C#N,0.059,0,-2,6,1,nt,nt
O=Cc1ccc(Sc2nnc(-c3ccccc3)o2)c([N+](=O)[O-])c1,-2.2,3,2,-17,0,nt,nt
O=C(NCCn1ccc2ccccc21)c1cccc([N+](=O)[O-])c1,-0.27,0,-6,0,0,nt,nt
CCN1C(=O)[C@H]2[C@@H](c3ccc(C)cc3)N3C(=O)N(c4cccc(Cl)c4)C(=O)[C@@]3(CC(C)C)[C@H]2C1=O,nt,nt,-3,nt,nt,nt,nt
CC(=O)Nc1cc(S(=O)(=O)Nc2ccccc2)c(C)cc1C,-0.015,-3,47*,-6,0,115,i
NC(=O)CC(NC(=O)Cc1cccc2ccccc12)c1ccc(NCCCN2CCCC2=O)c([N+](=O)[O-])c1 (stereo unspecified),nt,nt,103*,nt,nt,17*,i
CCN(CC)S(=O)(=O)c1cc(NC(=O)C2=COCCO2)ccc1Cl,nt,nt,115*,nt,nt,24*,i
Cc1cc(C)n(-c2nnc(SCC(=O)NC3CCCC3)c3ccccc23)n1,-0.86,-2,-4,2,0,nt,nt
COc1ccc(CCN(C)C2CCCN(C(=O)CCC(F)(F)F)C2)cc1OC (stereo unspecified),nt,nt,-7,nt,nt,nt,nt
Nn1c(CN2CCCCC2)nc2ccccc2c1=O,1.1,0,-4,-3,0,nt,nt
